One may read the MIC as the lowest concentration that inhibits growth of the organism. The MIC80 is an inhibitory concentration at the 80% level, which refers to growth in some studies and to a panel of isolates in others.

Results on five compounds are retold here after ChEMBL document CHEMBL2346577, “Isolation, structure, and biological activity of Phaeofungin, a cyclic lipodepsipeptide from a Phaeosphaeria sp. Using the Genome-Wide Candida albicans Fitness Test” (J Nat Prod, 2013).

Values after ≈ are worked out from the molar mass of the structure shown. Active and inactive are the calls of the source. The calls are words filed in the database; no cut-off is given here. Numbered stars: 1 amine (or outer) side, 2 acyl side, 3 side chain; on linkers, the order of the positions; unused ones are H or OH. Bridge positions count the residues as written; N and C are the ends. Square brackets hold non-standard residues; d marks the D form. Peptide text beside a SMILES is read from it. * marks the point of attachment. ξ: configuration not given here. X2 = CCCCCCCCCCCCC(C)C(CC(=O)[*:1])O[*:2]; X1 = CCCCCCCCCCCCC(C)(O)C(O)CC(=O)*; ξhSer = NC(CCO)C(=O)O

In data set [1] the test system is Candida albicans. In words: Induction of ATP release from cytoplasm of Candida albicans SC5314 at >MIC by Promega Bactiter Glo assay. Type of data set: functional, organism-based. A digest of the protocol: (§1)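 ATP leaking from fungal cells exposed to compound was measured by BacTiter Glo luminescence per manufacturer's instructions, in parallel with whole-cell growth inhibition across a concentration series. Release was referenced to basal ATP release in the assay and to total ATP release for each strain.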

For data set [2], the system named is Candida albicans. The data set can be described thus: Induction of ATP release from cytoplasm of Candida albicans isolate 2323 at >MIC by Promega Bactiter Glo assay. It counts as functional, organism-based. Summed up:
as §1

The test system of a further data set is Staphylococcus aureus. In words: Antimicrobial activity against Staphylococcus aureus MB2865 assessed as inhibition of microbial growth after 24 hrs. Type of data set: functional. To be noted: MB2865, 24 h.
Data set [3] relates to Trichophyton mentagrophytes. In words: Antifungal activity against Trichophyton mentagrophytes MF7004 assessed as inhibition of fungal growth after 96 hrs. It counts as functional. To be noted: MF7004, 96 h. A digest of the protocol:
(§2)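 Whole-cell growth assay with incubation of 24 h for most strains, 48 h for A. fumigatus and 96 h for T. mentagrophytes. MIC is the lowest concentration inhibiting visible growth. MIC80 is prominent growth inhibition, also called MEC for Aspergillus.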

For data set [4], the system named is Aspergillus fumigatus. In words: Antifungal activity against Aspergillus fumigatus MF5668 assessed as inhibition of fungal growth after 48 hrs in presence of 50% human serum. It counts as functional. To be noted: MF5668, 48 h. Summed up:
as §2

Data set [5] relates to Aspergillus fumigatus. In words: Antifungal activity against Aspergillus fumigatus MF5668 assessed as inhibition of fungal growth after 48 hrs. Type of data set: functional. The following applies: MF5668, 48 h. A digest of the protocol:
(§3)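 Broth dilution against each fungal strain. Inoculum 10^5 CFU/mL, compound in 2-fold serial dilution in growth medium at 37 °C. MIC is the lowest concentration inhibiting visible growth; MIC80 (prominent inhibition, MEC for Aspergillus) also read. Incubation 24 h, except 48 h for A. fumigatus.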

In a further data set the test system is Pichia kudriavzevii. The data set can be described thus: Antifungal activity against Candida krusei ATCC 6258 assessed as inhibition of fungal growth after 24 hrs. It counts as functional. The following applies: ATCC 6258, 24 h. A digest of the protocol: as §3
The next data set deals with Clavispora lusitaniae. In words: Antifungal activity against Candida lusitaniae MY1396 assessed as inhibition of fungal growth after 24 hrs. It counts as functional. To be noted: MY1396, 24 h. A digest of the protocol:
as §2

For a further data set, the system named is Candida parapsilosis. The data set can be described thus: Antifungal activity against Candida parapsilosis ATCC 22019 assessed as inhibition of fungal growth after 24 hrs. It counts as functional. The following applies: Lodderomyces parapsilosis, ATCC 22019, 24 h. A digest of the protocol:
as §3

Another data set concerns Nakaseomyces glabratus. The data set can be described thus: Antifungal activity against Candida glabrata MY1381 assessed as inhibition of fungal growth after 24 hrs. The following applies: MY1381, 24 h. Type of data set: functional. Summed up:
as §3

In data set [6] the test system is Candida albicans. In words: Antifungal activity against Candida albicans MY1055 assessed as inhibition of fungal growth after 24 hrs in presence of 50% mouse serum. It counts as functional. The following applies: MY1055, 24 h.
For data set [7], the system named is Candida albicans. In words: Antifungal activity against Candida albicans MY1055 assessed as inhibition of fungal growth after 24 hrs. It counts as functional. To be noted: MY1055, 24 h. Summed up:
as §3

For the next data set, the system named is Candida tropicalis. The data set can be described thus: Antifungal activity against Candida tropicalis MY1012 assessed as inhibition of fungal growth after 24 hrs. It counts as functional. The following applies: MY1012, 24 h. A digest of the protocol: as §3
Data set [8] deals with Candida albicans. The data set can be described thus: Induction of ATP release from cytoplasm of Candida albicans isolate 2323 at 0.1 to 25 ug/ml by Promega Bactiter Glo assay. Type of data set: functional, organism-based. A digest of the protocol:
(§4)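 Release of cytoplasmic ATP from whole C. albicans cells (strains 2323 and SC5314) exposed to compound, measured with the BacTiter Glo luminescence kit per manufacturer's instructions. Read alongside whole-cell growth inhibition in the same strains, and compared with basal ATP release and total releasable ATP for each strain.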

For data set [9], the system named is Candida albicans. The data set can be described thus: Induction of ATP release from cytoplasm of Candida albicans SC5314 at 0.1 to 25 ug/ml by Promega Bactiter Glo assay. It counts as functional, organism-based. A digest of the protocol:
as §4

Data set [10] has as its system Candida albicans. The data set can be described thus: Antifungal activity against Candida albicans expressing DIP5 deletion mutant assessed as inhibition of fungal growth. Type of data set: functional, organism-based.
For data set [11], the system named is Candida albicans. The data set can be described thus: Antifungal activity against Candida albicans expressing CRZ1 deletion mutant assessed as inhibition of fungal growth. Type of data set: functional, organism-based.
Data set [12] deals with Candida albicans. The data set can be described thus: Antifungal activity against Candida albicans expressing CMD1 deletion mutant assessed as inhibition of fungal growth. Type of data set: functional, organism-based.
Data set [13] has as its system Candida albicans. In words: Induction of ATP release from cytoplasm of Candida albicans isolate 2323 at 0.2 to 50 ug/ml by Promega Bactiter Glo assay. It counts as functional, organism-based. A digest of the protocol:
as §4

In data set [14] the test system is Candida albicans. The data set can be described thus: Induction of ATP release from cytoplasm of Candida albicans SC5314 at 0.2 to 50 ug/ml by Promega Bactiter Glo assay. It counts as functional, organism-based. A digest of the protocol:
as §4

Data set [15] relates to Candida albicans. The data set can be described thus: Antifungal activity against Candida albicans expressing RTA1+/- gene assessed as inhibition of fungal growth. It counts as functional, organism-based.
The test system of data set [16] is Candida albicans. The data set can be described thus: Antifungal activity against Candida albicans expressing AUR+/- gene assessed as inhibition of fungal growth. It counts as functional, organism-based.
In data set [17] the test system is Mus musculus. The data set can be described thus: Toxicity in DBA/2N mouse assessed as induction of lethality at 6.25 mg/kg, ip. The arrangement: dose 6.25 mg/kg, route intraperitoneal. The following applies: in vivo. Type of data set: organism-based.
In data set [18] the test system is Mus musculus. The data set can be described thus: Toxicity in DBA/2N mouse assessed as induction of lethality at >12.5 mg/kg, ip. The following applies: in vivo. Type of data set: organism-based.

With `CC[C@H](C)C[C@H](C)CCCCCCCCC(=O)N[C@H]1C[C@@H](O)[C@@H](NCCN)NC(=O)[C@@H]2[C@@H](O)CCN2C(=O)[C@H]([C@H](O)CCN)NC(=O)[C@H]([C@H](O)[C@@H](O)c2ccc(O)cc2)NC(=O)[C@@H]2C[C@@H](O)CN2C(=O)[C@H]([C@@H](C)O)NC1=O` [CASPOFUNGIN], the outcome in the data set on Candida albicans [1] and in the data set with Candida albicans [2] was Active. The MIC in the data set on Staphylococcus aureus is more than 32 µg/mL; in data set [3] it was 32 µg/mL (≈ 29.3 µM); in the data set on Aspergillus fumigatus [4], 32 µg/mL; with Aspergillus fumigatus [5], 32 µg/mL (≈ 29.3 µM); in the data set with Pichia kudriavzevii it was 1 µg/mL (≈ 0.915 µM); with Clavispora lusitaniae, less than 0.03 µg/mL. The MIC with Candida parapsilosis came out at 0.5 µg/mL (≈ 0.457 µM); with Nakaseomyces glabratus it was 0.25 µg/mL (≈ 0.229 µM); in the data set with Candida albicans [6], 0.25 µg/mL; with Candida albicans [7] it was 0.5 µg/mL (≈ 0.457 µM).

Regarding `CCCCCCCCCCCCC(C)(O)C(O)CC(=O)N[C@@H](CO)C(=O)N[C@@H](C)C(=O)N[C@@H](CC(=O)O)C(=O)N[C@@H](C)C(=O)N[C@@H](CO)C(=O)N[C@@H](CO)C(=O)N[C@H](C(=O)O)[C@@H](C)O` (some centres undefined) (X1-SADASST-OH), the minimum inhibitory concentration (MIC) (with Staphylococcus aureus; in [3]; with Aspergillus fumigatus [4]; in the data set with Aspergillus fumigatus [5]; with Candida tropicalis; in the data set on Pichia kudriavzevii) was more than 32 µg/mL throughout. For the same compound, the MIC in the data set with Clavispora lusitaniae, with Candida parapsilosis, in the data set with Nakaseomyces glabratus, with Candida albicans [6] and with Candida albicans [7] was more than 32 µg/mL each time.

Consider `CCCCCCCCCCCCC(C)C1CC(=O)N[C@@H](C)C(=O)NC(CCO)C(=O)N[C@@H](CCC(=O)O)C(=O)NCC(=O)N[C@@H](CO)C(=O)N[C@H](CC(N)=O)C(=O)N[C@H]([C@H](C)O)C(=O)NC(CCO)C(=O)O1` (some centres undefined) (A[ξhSer]EGS[dN][dT][ξhSer]; linker N-C via X2), for which the outcome with Candida albicans [8] and in the data set with Candida albicans [9] was inactive. Further, the “growth inhibition (GI)” value with Candida albicans [10] is “inactive”. Besides, the “growth inhibition (GI)” value in the data set with Candida albicans [11] and in the data set on Candida albicans [12] was “Active” throughout.

On to `CCCCCCCCCCCC(C)(O)C1CC(=O)N[C@@H](CO)C(=O)N[C@H](C)C(=O)N[C@H](CC(=O)O)C(=O)N[C@@H](C)C(=O)N[C@H](CO)C(=O)N[C@H](CO)C(=O)N[C@H]([C@@H](C)O)C(=O)O1` (some centres undefined) [PHAEOFUNGIN], for which the outcome in the data set with Candida albicans [13] and in the data set with Candida albicans [14] was Active. Also, the “growth inhibition (GI)” value in the data set with Candida albicans [10], in the data set with Candida albicans [11] and with Candida albicans [12] was “inactive” in each case. For the same compound, the “growth inhibition (GI)” value with Candida albicans [15] and in the data set with Candida albicans [16] was “Active” in each case. Further, the Activity entry is on record as “Non-toxic” with Mus musculus [17] and “Dose-dependent effect” with Mus musculus [18]. In addition, the MIC was more than 32 µg/mL in the data set on Staphylococcus aureus; 4 µg/mL (≈ 4.49 µM) in [3]; more than 32 µg/mL in the data set with Aspergillus fumigatus [4]; 16 µg/mL (≈ 18 µM) in the data set with Aspergillus fumigatus [5]; more than 32 µg/mL in the data set with Candida tropicalis; more than 32 µg/mL in the data set with Pichia kudriavzevii. Moreover, the minimal inhibitory concentration (MIC) in the data set on Clavispora lusitaniae was 32 µg/mL (≈ 36 µM); in the data set on Candida parapsilosis it was more than 32 µg/mL; with Nakaseomyces glabratus it was more than 32 µg/mL; in the data set on Candida albicans [6] it was more than 32 µg/mL; with Candida albicans [7], 32 µg/mL (≈ 36 µM). Moreover, the minimal effective concentration with Aspergillus fumigatus [5] (read-out: MEC) stood at 8 µg/mL. Also, the MIC80 in the data set on Pichia kudriavzevii is 32 µg/mL (≈ 36 µM); in the data set with Candida parapsilosis, 32 µg/mL (≈ 36 µM); in the data set with Candida albicans [7], 16 µg/mL (≈ 18 µM).

For `C[C@@H]1[C@H](O)[C@@H](C)/C=C/C=C/C=C/C=C/C=C/C=C/C=C/[C@H](O[C@@H]2O[C@H](C)[C@@H](O)[C@H](N)[C@@H]2O)C[C@@H]2O[C@](O)(C[C@@H](O)C[C@@H](O)[C@H](O)CC[C@@H](O)C[C@@H](O)CC(=O)O[C@H]1C)C[C@H](O)[C@H]2C(=O)O`, the result with Candida albicans [1] and with Candida albicans [2] was inactive.
